Data set [1] concerns Salmonella typhimurium. Description: Suppression in mutagenesity in Salmonella Typhimurium TA102 assessed as 100 to 50% suppression of revertant formation by Ames assay. The note with it: Salmonella enterica. On the technique in general: The Ames test detects mutagens through reverse mutation in bacteria.
Data set [2] in a line: Cytotoxicity against mouse LMTK cells after 72 hrs by MTT assay. The format is cell-based. Conditions: L-M(TK-). A general note: Tetrazolium assays rely on reduction of a dye to a coloured formazan, in cell work by metabolically active cells; call rule not given here.
Data set [3] in a line: Cytotoxicity against mouse PMF after 72 hrs by MTT assay.
The next data set relates to RPMI-8226. Nature of the data set: Cytotoxicity against human RPMI8226 cells after 72 hrs by MTT assay. It is filed as functional, cell-based. The note with it: RPMI-8226, 72 h.
The test system of another data set is MCF7. Description: Cytotoxicity against human MCF7 cells after 72 hrs by MTT assay. The format is functional, cell-based. Conditions: MCF7, 72 h.
Data set [4] concerns Salmonella typhimurium. Nature of the data set: Suppression in H2O2-iduced mutagenesity in Salmonella Typhimurium TA102 assessed as 100 to 50 % suppression of revertant formation by Ames assay. The note with it: Salmonella enterica.
For data set [5], the system named is Salmonella typhimurium. Nature of the data set: Suppression in H2O2-iduced mutagenesity in Salmonella Typhimurium TA102 assessed as 150 to 100 % suppression of revertant formation by Ames assay. Conditions: Salmonella enterica.
A short description of data set [6]: Growth inhibition of mouse PMF at 25 ug/ml after 72 hrs by MTT assay. Conditions: mouse PMF cells, read-out: GI. A digest of the protocol: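 PMF cells (about 2000 per well) seeded and held 24 h at 37 °C in IMDM or RPMI 1640 under 5% CO2, then exposed to compound.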
Data set [7] deals with Salmonella typhimurium. Nature of the data set: Suppression in mutagenesity in Salmonella Typhimurium TA102 assessed as 100 to 50% suppression of revertant formation at 50 ug/ml by Ames assay.
Data set [8] can be described thus: Growth inhibition of mouse LMTK cells at 173 uM after 72 hrs by MTT assay. The format is cell-based.

The values that follow come from ChEMBL document CHEMBL1165870, “Cytotoxicity of new alkylamino- and phenylamino-containing polyfluorinated derivatives of 1,4-naphthoquinone” (Eur J Med Chem, 2010).

In general, IC50 refers to the point on the concentration scale where inhibition reaches its midpoint.

Consider `CCNC1=C(F)C(=O)c2c(F)c(F)c(F)c(F)c2C1=O`, for which the IC50 in the data set on Salmonella typhimurium [1] was found to be 0.69 µM; in data set [2], 11 µM; in data set [3], 30.9 µM; in the data set on RPMI-8226, 2.4 µM; in the data set on MCF7 it was 8.6 µM; in the data set on Salmonella typhimurium [4], 1 µM. The IC50 with Salmonella typhimurium [5] was 0.094 µM.
Consider `CC(C)(C)NC1=C(F)C(=O)c2c(F)c(F)c(F)c(F)c2C1=O`, for which the IC50 was 12.2 µM in the data set with Salmonella typhimurium [1]; 6.3 µM in data set [2]; 3.1 µM in [3]; 3.5 µM with RPMI-8226; 2.5 µM in the data set with MCF7; 6.9 µM in the data set with Salmonella typhimurium [4]. The IC50 with Salmonella typhimurium [5] was 1.4 µM.
For `CCN(CC)C1=C(F)C(=O)c2c(F)c(F)c(F)c(F)c2C1=O`, the IC50 was determined as 18.5 µM with Salmonella typhimurium [1]; 62.7 µM in [2]; 28.2 µM in data set [3]; 6.9 µM in the data set with RPMI-8226; 4.1 µM in the data set on MCF7; 2.7 µM in the data set with Salmonella typhimurium [4]. Also, the IC50 with Salmonella typhimurium [5] was found to be 0.86 µM.
Consider `CC1=C(Nc2ccccc2)C(=O)c2c(F)c(F)c(F)c(F)c2C1=O`, for which the IC50 is > 149 µM in the data set on Salmonella typhimurium [1]; 104 µM in data set [2]; 22.4 µM in the data set with RPMI-8226; 13.4 µM in the data set with MCF7; 21.8 µM with Salmonella typhimurium [4]; 0.75 µM in the data set with Salmonella typhimurium [5]. In addition, the inhibition at 72 h, 25 ug/ml in data set [6] stood at 45%. The Activity in the data set with Salmonella typhimurium [7] came to 24%.
With `O=C1C(F)=C(Nc2ccccc2)C(=O)c2c(F)c(F)c(F)c(F)c21`, the IC50 in the data set with Salmonella typhimurium [1] came to 0.59 µM; in [2] it was 11.8 µM; in data set [3], 7.4 µM; with RPMI-8226 it was 2.4 µM; with MCF7, 2.4 µM; with Salmonella typhimurium [4] it was 0.15 µM. In addition, the IC50 with Salmonella typhimurium [5] is 0.089 µM.
For the molecule `CC1=C(SCCO)C(=O)c2c(F)c(F)c(F)c(F)c2C1=O`, the IC50 amounted to 0.81 µM in the data set with Salmonella typhimurium [1], 14.8 µM in the data set with RPMI-8226, 173 µM in the data set on MCF7 and 0.44 µM in the data set on Salmonella typhimurium [4]. For the same molecule, the “growth inhibition (GI)” value in data set [8] is “Not Active”.
